# Assay outcomes from PubChem BioAssay.
# Rce1 inh: yeast Rce1p protease inhibitors, primary screen, biochemical, fluorescence, cell-free homogeneous; yeast membranes, quenched prenylated peptide cleavage fluorescence; calls only; 290,000 compounds, 0.27% hits;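 active means fall in fluorescence gain of 50% or more versus controls, with final raw signal at or below 3038400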;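 further: plate controls were neutral control wells for no effect and wells lacking membranes for full effect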
# Target sequence (Q03530 whole entry, looked up): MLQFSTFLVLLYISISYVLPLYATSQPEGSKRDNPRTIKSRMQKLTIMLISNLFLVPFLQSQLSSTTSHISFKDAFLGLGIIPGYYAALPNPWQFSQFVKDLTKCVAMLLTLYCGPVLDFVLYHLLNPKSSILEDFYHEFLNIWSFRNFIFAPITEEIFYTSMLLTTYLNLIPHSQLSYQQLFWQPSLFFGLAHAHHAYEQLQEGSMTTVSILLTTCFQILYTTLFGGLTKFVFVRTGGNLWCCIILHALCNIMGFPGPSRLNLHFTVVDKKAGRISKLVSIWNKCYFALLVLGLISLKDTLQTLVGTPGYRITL
# UCH37 DUB inh: inhibitors of human UCH37 deubiquitinase, primary screen, biochemical, Ub-AMC cleavage, fluorescence | AID 588478, 2011 | Ubiquitin carboxyl-terminal hydrolase isozyme L5 (Homo sapiens), Q9Y5K5 | inhibition, % (concentration not given with the values) | purified proteasome/UCH37 | 330,000 compounds, 0.33% hits;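 active means mean inhibition over replicate wells above about 20%, limit read from the data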;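 further: 0% = compound-free wells with enzyme and 100% = wells lacking proteasome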
# Target sequence (Q9Y5K5 whole entry, looked up): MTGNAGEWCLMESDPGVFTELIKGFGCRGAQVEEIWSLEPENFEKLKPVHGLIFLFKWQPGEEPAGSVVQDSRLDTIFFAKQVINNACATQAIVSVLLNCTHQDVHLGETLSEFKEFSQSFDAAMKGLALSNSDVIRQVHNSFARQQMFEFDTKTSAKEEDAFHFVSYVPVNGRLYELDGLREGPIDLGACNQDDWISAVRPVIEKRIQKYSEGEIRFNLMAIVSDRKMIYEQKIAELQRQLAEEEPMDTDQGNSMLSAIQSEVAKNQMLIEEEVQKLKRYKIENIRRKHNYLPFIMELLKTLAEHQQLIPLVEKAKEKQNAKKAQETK
#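 Material: Human UCH37 enzyme supplied as purified proteasome complex | Schedule: 30 min compound-proteasome preincubation then 25 min substrate reaction, room temperature | Detection: AMC fluorescence from Ub-AMC cleavage, excitation 355 nm, emission 460 nm | Benchmarks: Wells without proteasome as full block, compound-free enzyme plus substrate as uninhibited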
# MEKK3 PB1 HTS: modulators of MEKK3-MEK5 PB1 binding, primary screen, biochemical, wildtype MEKK3, multiplex bead flow cytometry, Alexa488-MEK5; binding response (% of control), % at 10 µM; AID 1529, 2009; bead-based flow cytometry, Alexa488-MEK5 binding to MEKK3; actives lie on both sides; 0 = blocked by unlabeled MEK5, 100 = vehicle; Mitogen-activated protein kinase kinase kinase 3 (Homo sapiens), Q99759; 290,000 compounds, 1.4% hits;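 active means binding response more than 3 SD above or below the average of its plate-row segment, actives on both sides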;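 further: Alexa488 bead fluorescence after subtracting the streptavidin-only scavenger bead signal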
# MEKK2wt PB1 HTS: modulators of MEK5 binding to wildtype MEKK2, primary screen, biochemical, multiplex bead flow cytometry, Alexa488-MEK5; 290,000 compounds, 1.1% hits; binding response (% of control), % at 10 µM; Mitogen-activated protein kinase kinase kinase 2 (Homo sapiens), Q9Y2U5; Alexa488-MEK5 binding to MEKK2 WT; actives lie on both sides; in the data active means binding response below about 67% or above about 130%
# MEKK2 mut-MEK5: MEK5 binding signal on mutant MEKK2 PB1, primary screen, biochemical, multiplex bead flow cytometry, Alexa488-MEK5 | Alexa488-MEK5 binding to MEKK2 mutant | percent response, % at 10 µM | 290,000 compounds, 0.35% hits | AID 1530, 2009; in the data active means percent response above about 24%, passing the limit was not always enough
# T cell HTS: modulators of CD8 T cell-vesicle binding, primary screen, mouse 2C CD8+ T cells, flow cytometry; 2C CD8+ T cell-vesicle binding; stronger effect = lower value; response (vesicle binding), % at 7 µM; 330,000 compounds, 0.068% hits;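 active means response, share of CD8 T cells binding vesicles, and their 90th percentile fluorescence all below set limits, cut at about 80% in these data, passing the limit was not always enough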;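 further: values below 100% mean blocked vesicle binding to the CD8+ T cells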
#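 incubation = binding step 1.5 h, 37 °C, antibody labelling 20 min, ice | test system = 2C mouse CD8+ T cells | read-out basis = percent CD8+ FL2 mean versus row control | controls = Peptide-free naked vesicles (low) and QL9 vesicles with 0.7% DMSO vehicle (high) | detection = flow cytometry of vesicle-bound cells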
# MEKK2wt confirm: modulators of MEK5 binding to wildtype MEKK2, confirmation, biochemical, single concentration, multiplex bead flow cytometry; shares compounds with MEKK3 PB1 HTS; Alexa488-MEK5 binding to MEKK2 WT; actives lie on both sides; binding response (% of control), % at 10 µM; 5,900 compounds, 2.4% hits; AID 1892, 2009; in the data active means binding response below about 16% or above about 210%; inactive means in between
# MEKK2mut-MEK5: mutant MEKK2 PB1-MEK5 binding signal retest – biochemical, single concentration, multiplex bead flow cytometry, confirmation. shares compounds with MEKK3 PB1 HTS. Alexa488-MEK5 binding to MEKK2 mutant. percent response, % at 10 µM. 5,900 compounds, 2% hits. AID 1893, 2009; in the data active means percent response mostly above about 71%, no sharp cut-off; inactive means mostly below about 38%;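 further: higher means compound restores mutant binding toward wildtype level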
# MEKK3-MEK5 inh: MEKK3 wild-type PB1 binding to MEK5, inhibitors, confirmation, biochemical, bead multiplex flow cytometry, single concentration, wildtype | shares compounds with MEKK3 PB1 HTS | Alexa488-MEK5 binding to MEKK3; stronger effect = lower value | binding response (% of control), % at 10 µM | 5,900 compounds, 1.8% hits;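 active means binding response below 72% of control, or above a set upper limit, though filed actives all read lower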;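 further: 100% = DMSO only wells and 0% = binding blocked by excess unlabeled MEK5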
# UCH37 reconfirm: retest of human UCH37 deubiquitinase inhibitors, confirmation, biochemical, Ub-AMC cleavage rate, fluorescence. AID 624100, 2012. 480 compounds, 27% hits. Proteasome-bound UCH37. shares compounds with UCH37 DUB inh. inhibition, % at 20 µM;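 active means average inhibition over replicates above about 50%, so the earlier screening hit is confirmed, limit read from the data; inactive means the rest, counted as false positives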;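 further: based on cleavage rate fitted by regression over a 30 min kinetic read; 0% = proteasome plus Ub-AMC and 100% = Ub-AMC without proteasome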
# Active calls of the source: *; i = inactive; / = no result given; ! = not active in a repeat; [ ] = remark or other dose. Compounds with a hit are over-represented: about 2.5% of the library has one in this group of screens.
SMILES,Rce1 inh,UCH37 DUB inh,MEKK3 PB1 HTS,MEKK2wt PB1 HTS,MEKK2 mut-MEK5,T cell HTS,MEKK2wt confirm,MEKK2mut-MEK5,MEKK3-MEK5 inh,UCH37 reconfirm
COc1cc(/C=C/C(=O)OCC(=O)Nc2cc(S(=O)(=O)N3CCCCC3)ccc2C)ccc1O,i,-8.7,100.0,99.0,-1.0,232.7,/,/,/,/
CCN1/C(=C/c2ccc3cc(C)ccc3[n+]2CC)Sc2ccccc21,i,36.0*,68.0,14.0*[inhibitor],-7.0,i,39.0,-26.0,81.0,44.0
CC(=O)NCc1ccc(S(=O)(=O)N/N=C/c2ccc(Br)cc2)cc1,i,/,139.0*,111.0,0.0,202.4,98.0,-3.0,101.0,/
Cc1ccc(C2=NN(C(=O)CSc3nccn3C)C(c3ccco3)C2)cc1 (stereo not given),i,2.2,100.0,106.0,4.0,i,/,/,/,/
NS(=O)(=O)c1ccc(N=Nc2c[nH]c(=O)c(O)c2)cc1,i,32.9*,94.0,92.0,-6.0,60.5,/,/,/,39.7
O=C1C2C3C=CC(C3)C2C(=O)N1N=Cc1cc(Br)cc([N+](=O)[O-])c1O (stereo not given),/,1.5,/,/,/,/,/,/,/,/
CN(N=CCc1nnnn1-c1ccc(Cl)cc1)c1ccccc1,/,1.7,/,/,/,/,/,/,/,/
Cc1cc(C)cc(-n2c(C)cc(C=NNC(=O)c3cccc([N+](=O)[O-])c3C)c2C)c1,/,2.4,/,/,/,/,/,/,/,/
Cc1cc(C(=O)Nc2cccc3ncccc23)no1,i,1.7,127.0*,121.0,6.0,i,97.0,-4.0,97.0,/
CCCOc1ccc(-c2c(C(=O)NN=C(C)c3cccs3)nnn2-c2nonc2N)cc1,/,-2.4,/,/,/,/,/,/,/,/
O=C1/C(=C\c2cccs2)N=C(c2cccs2)N1Nc1ccccc1,i,7.8,84.0,64.0,-11.0,187.6,/,/,/,/
CC(C)N(C)CCOC(=O)C1COc2ccccc2O1 (stereo not given),i,0.5,131.0*,116.0,28.0,231.6,93.0,-13.0,92.0,/
CCN1/C(=C/C=C/C=C/C=C/c2sc3ccccc3[n+]2CC)Sc2ccccc21,i,54.0*,30.0*[inhibitor],72.0*[inhibitor],-15.0,139.4,136.0,60.0,61.0*,69.4*
NC(=S)n1[nH]c(-c2ccccc2)c(N=Nc2ccccc2C(=O)N2CCOCC2)c1=O,/,53.7*,96.0,94.0,-6.0,136.4,/,/,/,5.6
O=C1c2ccccc2-c2nc3ccccc3nc21,i,44.8*,67.0*[inhibitor],72.0,-27.0,278.1,94.0,-7.0,99.0,22.8
O=C(O)c1cc(-c2ccc(/C=C3/SC(=S)N(Cc4ccccc4)C3=O)o2)ccc1Cl,/,44.9*,98.0,80.0,-12.0,/,/,/,/,60.4*
CC[C@]1(c2cccc(C)c2)C(=O)N(C(=O)OC)N1C(=O)OC,i,35.4*,105.0,66.0*,59.0*,582.6,98.0,2.0,102.0,-5.9
CC(C)NC(=S)NNc1ncnc2sc3c(c12)CC(C)(C)OC3,i,4.5,/,/,/,172.7,/,/,/,/
CC(=O)c1cccc(NC(=O)COc2ccccc2C(=O)c2cc(C#N)c(=O)n(C3CCCCC3)c2)c1,i,3.1,93.0,93.0,-4.0,195.3,/,/,/,/
COc1ccc(-n2nc(C(=O)NCC(=O)O)c3ccccc3c2=O)cc1,i,1.8,97.0,100.0,0.0,326.8,/,/,/,/
Cc1ccccc1NC1=C/C(=N\S(=O)(=O)c2cccs2)c2ccccc2C1=O,i,78.0*,99.0,91.0,-3.0,270.4,/,/,/,2.6
Cc1ccc(C(=O)NCC(=O)OC(C)C(=O)Nc2ccc(N(C)C)cc2)cc1C (stereo not given),i,1.6,141.0*,132.0,8.0,110.4,102.0,0.0,104.0,/
Cn1cnnc1Sc1ccc(C(=O)OCC(=O)Nc2cc(Cl)cc(Cl)c2)cc1[N+](=O)[O-],i,5.6,137.0*,119.0,3.0,253.4,124.0,15.0,99.0,/
CCC(C)=NNc1nc2c(c(=O)[nH]c(=O)n2C)n1CCc1ccccc1,/,-0.5,/,/,/,/,/,/,/,/
Cc1sc2ncnc(NCC3(N4CCOCC4)CCCCC3)c2c1C,i,0.4,102.0,98.0,-1.0,319.9,/,/,/,/
SMILES,Rce1 inh,UCH37 DUB inh,MEKK3 PB1 HTS,MEKK2wt PB1 HTS,MEKK2 mut-MEK5,T cell HTS,MEKK2wt confirm,MEKK2mut-MEK5,MEKK3-MEK5 inh,UCH37 reconfirm
CN(C)C(=O)C[n+]1cccc(C=NO)c1,/,4.3,/,/,/,/,/,/,/,/
COC(=O)c1cn(-c2ccccc2)nc1-c1ccc(OC)cc1,i,2.8,100.0,99.0,2.0,289.1,/,/,/,/
CC(NC(=O)Nc1ccc([N+](=O)[O-])cc1)C(c1ccccc1)N1CCOCC1 (stereo not given),i,4.9,98.0,96.0,-1.0,336.4,/,/,/,/
Cc1[nH][nH]c(=O)c1C(c1ccc(-c2ccc(Cl)c(C(=O)O)c2)o1)c1c(C)[nH][nH]c1=O,/,30.1*,102.0,102.0,-1.0,/,/,/,/,44.3
CCOC(=O)c1c(-c2ccc(-c3ccccc3)cc2)csc1NC(=O)CNCCN(C)C,i,25.1*,117.0,286.0*,69.0*,900.8,238.0*,141.0*,115.0,83.7*
COC(=O)c1cccc(-c2ccc(C(c3c(C)[nH][nH]c3=O)c3c(C)[nH][nH]c3=O)o2)c1,i,39.9*,89.0,90.0,-2.0,175.8,/,/,/,57.4*
O=C(CSc1n[nH]c(=O)[nH]c1=O)c1cccc([N+](=O)[O-])c1,i,1.7,103.0,99.0,-2.0,203.3,/,/,/,/
COc1cc(C(CCN2CCCC(C)C2)c2c(OC)cc(OC)c3c2OC(=O)CC3c2ccc(N(C)C)cc2)cc(OC)c1OC (stereo not given),i,-1.4,96.0,136.0*,14.0,186.3,136.0,16.0,100.0,/
O=C(NC1(C(F)(F)F)N=C(c2ccccc2)NC1=O)c1ccccc1F (stereo not given),i,1.4,134.0*,106.0,0.0,244.8,109.0,12.0,105.0,/
CCCCCc1ccc(OCCCC[n+]2ccc(C)cc2)c(CCCCC)c1,i,28.9*,106.0,186.0*,16.0,355.0,177.0,40.0,110.0,42.7
